Screening results from PubChem BioAssay.
ADAM10 inh: human ADAM10 inhibitors, primary screen, biochemical, QFRET, HTS; recombinant ADAM10, EDANS/DABCYL FRET peptide cleavage, 3 h; hit rate 0.62% among 370,000; inhibition, % at 7 µM; Disintegrin and metalloproteinase domain-containing protein 10 (Homo sapiens), O14672;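 active means inhibition above a per-campaign cutoff equal to the mean of compounds falling between control-based bounds plus 3 SD, cut at about 20% in these data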;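 further: 0% = DMSO wells while the 100% control is not disclosed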
TbMetRS inhib: T. brucei MetRS inhibitors, primary screen, biochemical, luminescence. AID 624268, 2012. hit rate 0.4% among 360,000. purified T. brucei MetRS, ATP depletion, Kinase-Glo luminescence. inhibition, % at 11.9 µM. methionyl-tRNA synthetase (Trypanosoma brucei brucei);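 active means inhibition above a per-plate cutoff of the control wells' mean inhibition plus 3 SD, cut at about 5.5% in these data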;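 further: 0% = DMSO wells median and 100% = median of wells with control inhibitor compound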
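Dosing: 11.9 µM compound single dose, 0.9% DMSO; Assay system: purified T. brucei MetRS enzyme; Measured by: Kinase-Glo luciferase luminescence reporting remaining unconsumed ATP; Schedule: 15 min plus 2 h at 25 °C.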
ADAM17 inh: ADAM17 inhibitors, primary screen, biochemical, QFRET; recombinant ADAM17, EDANS/DABCYL FRET peptide cleavage; inhibition, % at 6.95 µM; hit rate 0.83% among 370,000;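 active means inhibition above the mean of compounds lying between control limits plus 3 SD, set per campaign, cut at about 8.5% in these data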;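 further: 0% = DMSO-only wells as the low control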
PLCb3 inh: human PLC-beta3 inhibitors, primary screen, biochemical, fluorescence; 1-phosphatidylinositol 4,5-bisphosphate phosphodiesterase beta-3 (Homo sapiens), Q01970; Purified PLC-beta3, fluorogenic substrate; inhibition, % at 12.2 µM; hit rate 0.18% among 370,000; AID 720704, 2013; in the data active means inhibition above about 11%;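 further: 0% = median of compound wells on plate and 100% = full blocker control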
PLCg1 inh: PLC-gamma1 enzyme inhibitors, primary screen, biochemical, fluorescence, purified enzyme; hit rate 0.84% among 370,000; inhibition, % at 12.2 µM; fluorogenic substrate
PLCg1 ctr: PLC-gamma1 enzyme inhibitors, counter-screen for PLC-beta3 inhibitor project, biochemical, fluorescence | shares compounds with PLCg1 inh | purified PLC-gamma1, fluorogenic substrate | inhibition, % at 12.3 µM | hit rate 3.1% among 3,300
PLCb3 confirm: PLC-beta3 inhibitor confirmation, biochemical, fluorescence, purified enzyme; shares compounds with PLCg1 inh; fluorogenic substrate fluorescence; inhibition, % at 12.3 µM; hit rate 1% among 3,300; AID 743261, 2014; in the data active means inhibition above about 11%
An asterisk follows results filed as active; nt = not tested or not shown. The list is not random: actives were taken first. Their share in the collection is about 2.3%. Unless noted, no stated cut-off is given here; in the data, active means inhibition above about 9.5%; inactive means the rest.

SMILES	ADAM10 inh	TbMetRS inhib	ADAM17 inh	PLCb3 inh	PLCg1 inh	PLCg1 ctr	PLCb3 confirm
COc1ccc(CN2CCN(C)CC2)cc1OCc1ccccc1	-6.0	-0.5	2.1	4.2	11.3*	-2.9	-1.6
O=C(CCS(=O)(=O)c1cccs1)Nc1ccc(C(=O)NCc2ccc(F)cc2)cc1	7.7	-0.2	3.6	9.9	9.6*	-9.0	-1.7
CCOC(=O)N1CCN(C(=O)CCCn2c(=O)[nH]c3ccccc3c2=O)CC1	-0.8	-0.4	-0.3	3.5	2.2	nt	nt
CCCn1c(N)c(N(CCOC)C(=O)c2ccc([N+](=O)[O-])c(C)c2)c(=O)[nH]c1=O	10.8	-1.0	0.6	-2.2	9.6*	-3.7	-1.4
O=C(NCCc1ccccc1)C1CCN(S(=O)(=O)c2cccs2)CC1	2.0	-1.2	7.3	8.6	9.8*	-6.0	-4.0
Cc1cc(-c2ccccc2)nc(N/N=C/c2ccccc2)n1	0.0	-0.7	1.1	-31.1	-21.7	nt	nt
O=C1CC(c2ccccc2)=NO1	-1.9	-0.2	-0.5	-3.1	-0.6	nt	nt
O=C(N/N=C/c1ccc(OC(=O)c2ccccc2)cc1)c1cccc(O)c1	6.3	0.1	-1.1	17.9*	13.1*	10.6*	15.3*
CC(C)CC(=O)Nc1c2c(nn1-c1ccc(F)cc1)CSC2	-0.6	0.0	3.2	12.4*	8.7	-6.6	-5.3
CCOP(=O)(OCC)C(NC(=O)Nc1ccccc1)C(N)=O (stereo unspecified)	2.0	-0.6	3.5	11.1*	3.3	-7.8	-2.3
CS(=O)(=O)c1ccc(NS(=O)(=O)c2ccc(Cl)c(C(=O)NCc3ccco3)c2)cc1	-8.1	-0.2	2.7	-3.1	3.3	nt	nt
O=C(NCc1nc2ccccc2[nH]1)C1=C[C@H](C2CC2)C[C@H](OCCCCO)O1	1.6	-0.2	-2.0	0.5	-2.8	nt	nt
COCCn1c(C)cc(C(=O)COC(=O)c2ccc(Br)o2)c1C	6.7	-0.4	4.0	1.1	10.2*	-8.4	-2.2
C/C(=C\c1ccco1)CN1CCN(Cc2ccc(C)o2)C(CCO)C1 (stereo unspecified)	-1.4	0.0	-3.3	-7.7	-0.2	nt	nt
O=C(C1CCCN(S(=O)(=O)c2cccc3nonc23)C1)N1CCN(c2ccccc2Cl)CC1 (stereo unspecified)	9.9	-0.3	4.6	7.2	14.0*	-0.9	3.6
CC(=O)N1CCC(N(C(=O)Nc2ccc(C)c(C)c2)C2CCCC2)CC1	5.8	-0.9	6.6	11.7*	3.6	-7.7	-12.7
CN(CC(=O)Nc1cccc(F)c1)C(=O)c1ccc2c(c1)NC(=O)CS2	4.3	3.5	0.3	-3.2	3.1	nt	nt
N#Cc1c(NC(=O)CSc2nnnn2C2CCCCC2)sc2c1CCCC2	5.9	0.0	2.5	2.9	10.2*	-6.3	2.5
O=S(=O)(c1ccccc1)N1CCN(c2cccc(Cl)c2)CC1	3.5	-0.7	-1.5	-13.2	-2.9	nt	nt
COC(=O)c1ccc(C)c(NC(=O)Cn2cnc3ccccc3c2=O)c1	-7.7	-0.4	2.6	11.1*	9.2	-9.4	-6.8
O=C(O)c1cccc(NC(=S)NC(NC(=O)c2cccc([N+](=O)[O-])c2)C(Cl)(Cl)Cl)c1 (stereo unspecified)	5.1	-0.4	4.8	6.6	10.9*	-6.0	-4.8
Cc1ccc(-c2cnc(C(O)c3cccc(Cl)c3)[nH]2)cc1 (stereo unspecified)	nt	1.2	nt	nt	nt	nt	nt
CC(NC(=O)c1ccc(F)cc1)c1ccc2c(c1)CCCC2 (stereo unspecified)	12.4	0.2	2.1	13.6*	13.1*	2.9	0.1
COc1cccc2c1[C@H](/C=C/c1ccccc1)[C@@H]([C@H](O)COC(C)=O)OC2	4.5	nt	4.0	1.7	0.7	nt	nt
CC(C)N1CCCC(C)(C(=O)Nc2nccc3ccccc23)C1 (stereo unspecified)	-74.7	-0.3	-22.0	-3.9	-4.1	nt	nt
SMILES	ADAM10 inh	TbMetRS inhib	ADAM17 inh	PLCb3 inh	PLCg1 inh	PLCg1 ctr	PLCb3 confirm
OC(c1nc2ccccc2[nH]1)C(O)c1nc2ccccc2[nH]1 (stereo unspecified)	-6.5	0.0	-2.5	-1.2	0.8	nt	nt
O=c1c(O)cccc2cc(O)c(O)c(O)c12	-0.9	0.4	-1.4	5.3	46.1*	30.4*	1.1
CN(NS(=O)(=O)c1ccccc1)C(=O)c1ccccc1	-9.5	-0.2	3.0	5.4	12.1*	0.5	2.2
COc1ccc(C(=O)Nc2ccc(Cl)cc2C(=O)NCc2ccco2)cc1OC	-9.4	-0.1	-3.1	-11.3	-8.1	nt	nt
CCOC(=O)CNc1ncc(C(F)(F)F)cc1Cl	-2.7	0.3	-0.1	2.9	-2.3	nt	nt
COc1cc2cc(-c3ccc(OC)c(OC)c3C)nc(N)c2cc1OC	-74.2	0.5	-25.7	-105.6	-69.4	nt	nt
O=C(O)C(C(=O)O)=C1C2CC3CC(C2)CC1C3	11.7	-0.5	-1.1	1.0	10.6*	-1.6	-5.5
CCOC(=O)c1ccc(N2C(=O)c3n[nH]c(C)c3C2c2ccc(OC)cc2)cc1 (stereo unspecified)	7.3	-0.9	-1.5	1.9	0.8	nt	nt
CS(=O)(=O)N1CCC(Oc2ccccc2C(=O)NC2CCOC2)CC1 (stereo unspecified)	11.2	-0.5	4.3	7.0	11.5*	-7.6	-2.8
CCN(CC)S(=O)(=O)c1cccc(-c2n[nH]c(=S)n2/N=C/c2ccc(OC)cc2)c1	13.3	-0.5	5.3	-3.3	-3.0	nt	nt
COc1ccccc1NS(=O)(=O)c1cc(NC(=O)c2ccc(Cl)nc2)ccc1Cl	4.3	1.7	6.0	2.2	-1.7	nt	nt
Nc1nn(-c2ccccc2)c(N)c1N=Nc1cccc(F)c1	8.5	0.0	-2.4	-4.9	3.4	nt	nt
CCC(=O)N1CCC1(C)C(=O)Nc1ccc(Cl)c(Cl)c1 (stereo unspecified)	-21.1	-0.2	-1.5	-1.7	-0.4	nt	nt
Cc1nc(Nc2c(Cl)cccc2Cl)sc1C(=O)Nc1ccccc1	16.9	-0.3	7.5	6.9	9.6*	-1.5	-0.2
CCCC(C)C(=O)NC1CCCCN(Cc2ccc(C)cc2)C1=O (stereo unspecified)	-5.5	nt	-4.7	1.1	-2.8	nt	nt
